Measured values from paper PMC4059272 (Journal of Medicinal Chemistry, 2014).

Assays:
[1] = target: T1, ERα (Homo sapiens, UniProt P03372); assay: Immunoblotting of ERα protein levels in MCF-7:WS8 cells; assay type: cell-based; settings: for regulation of ERα protein levels: MCF-7:WS8, 24 h treatment
T1 sequence (P03372 1-595): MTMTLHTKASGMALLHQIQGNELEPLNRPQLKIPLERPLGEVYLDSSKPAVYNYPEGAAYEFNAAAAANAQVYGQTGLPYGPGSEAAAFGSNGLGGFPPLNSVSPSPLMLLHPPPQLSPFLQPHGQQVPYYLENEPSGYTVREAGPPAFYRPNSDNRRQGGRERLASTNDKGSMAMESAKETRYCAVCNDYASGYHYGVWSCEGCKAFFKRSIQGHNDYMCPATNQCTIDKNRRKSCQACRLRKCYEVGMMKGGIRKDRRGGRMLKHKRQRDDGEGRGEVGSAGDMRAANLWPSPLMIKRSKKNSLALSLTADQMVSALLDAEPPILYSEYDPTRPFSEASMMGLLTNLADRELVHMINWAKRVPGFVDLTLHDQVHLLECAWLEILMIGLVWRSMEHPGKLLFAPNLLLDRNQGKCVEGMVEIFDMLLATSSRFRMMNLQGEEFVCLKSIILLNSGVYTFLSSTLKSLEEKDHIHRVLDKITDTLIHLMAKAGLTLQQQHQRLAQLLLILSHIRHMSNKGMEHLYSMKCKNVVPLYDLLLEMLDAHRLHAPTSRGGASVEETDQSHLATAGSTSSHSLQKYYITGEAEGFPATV

[2] = system: pS2 gene; assay: RT-PCR of estrogen-responsive gene pS2 in MCF-7:WS8 cells; assay type: cell-based, human; settings: MCF-7:WS8, 48 h; E2 at 10^–10 M, other compounds at 10^–6 M
Procedure, shortened: (§1)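 MCF-7:WS8 cells kept in phenol-red RPMI 1640 with 10% FBS, glutamine, nonessential amino acids and 6 ng/mL insulin at 37 °C, 5% CO2. Cells were estrogen-starved 3 days, seeded at 300 000 cells/well the day before, and treated 48 h. RNA was taken in Trizol and run as SYBR green real-time PCR with 36B4 as reference.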

[3] = system: MCF-7:WS8 cells; assay: DNA quantification growth assay, compounds alone; assay type: cell-based, human; settings: for estrogenic properties on cell growth: MCF-7:WS8, compounds alone, concentration range 10^–12–10^–6 M
[4] = system: GREB1 gene; assay: RT-PCR of estrogen-responsive gene GREB1 in MCF-7:WS8 cells; assay type: cell-based, human; settings: MCF-7:WS8, 48 h; E2 at 10^–10 M, other compounds at 10^–6 M
Procedure, shortened: as §1

[5] = system: prolactin gene (Prl); assay: RT-PCR of prolactin; assay type: cell-based, rat; settings: GH3 cells, top concentration of 10^–6 M, with 1 nM E2
[6] = system: MCF-7:WS8 cells; assay: DNA based growth assay, combination treatments with 10^–10 M E2; assay type: cell-based, human; settings: for inhibition of 10^–10 M E2-induced growth: MCF-7:WS8, at 10^–6 M
[7] = system: PgR gene; assay: RT-PCR of estrogen-responsive gene PgR in MCF-7:WS8 cells; assay type: cell-based, human; settings: MCF-7:WS8, 48 h; E2 at 10^–10 M, other compounds at 10^–6 M
Procedure, shortened: as §1

| reduction (down-regulation) of ERα level by densitometry ([1]; MCF-7:WS8, 24 h, E2 at 1 nM) | regulation of ERα protein levels [1] | SMILES | effect on pS2 mRNA expression [2] | estrogenic properties on cell growth [3] | effect on GREB1 mRNA expression [4] | inhibition of 1 nM E2-induced Prl gene up-regulation [5] | inhibition of 10^–10 M E2-induced growth [6] | effect on PgR mRNA expression [7] | partial agonist growth level, % max of E2 curve ([3]; MCF-7:WS8, over the range 10^–12–10^–9 M) [%] | inhibition of E2-stimulated cell growth at top concentration ([6]; MCF-7:WS8, 10^–6 M compound with 10^–10 M E2) |
| --- | --- | --- | --- | --- | --- | --- | --- | --- | --- | --- |
| more than 90% | – | C[C@]12CC[C@@H]3c4ccc(O)cc4C[C@@H](CCCCCCCCC[S+]([O-])CCCC(F)(F)C(F)(F)F)[C@H]3[C@@H]1CC[C@@H]2O (stereo partly drawn) [Fulvestrant] | – | – | – | – | – | – | – | – |
| – | – | CNCCOc1ccc(C2=C(c3ccccc3)CCCc3cc(O)ccc32)cc1 [ZFREndox, 9-(4-(2-(Methylamino)ethoxy)phenyl)-8-phenyl-6,7-dihydro-5H-benzocyclohepten-3-ol] | no significant effect | no estrogenic properties | no significant effect | completely inhibit | – | – | – | – |
| – | – | CCC(=C(c1ccc(O)cc1)c1ccc(OCCN(C)C)cc1)c1ccccc1 [4OHT, 4-hydroxytamoxifen] | no significant effect | no estrogenic properties | no significant effect | completely inhibit | completely | – | – | – |
| – | – | CN(C)CCOc1ccc2c(c1)CCCC(c1ccccc1)=C2c1ccc(O)cc1 [EFR4OHT] | induce expression | – | induce expression | – | – | induce expression | – | – |
| – | up-regulated the protein levels | CCC(=C(c1ccc(O)cc1)c1ccc(O)cc1)c1ccccc1 [BPTPE] | partial estrogenic effect | – | partial estrogenic effect | – | – | partial estrogenic effect | 50 | – |
| – | – | CCOc1ccc2c(c1)CCCC(c1ccccc1)=C2c1ccc(OCCN(C)C)cc1 [ZFR4OHT] | no significant effect | no estrogenic properties | no significant effect | completely inhibit | – | – | – | – |
| – | – | C[C@]12CC[C@@H]3c4ccc(O)cc4CC[C@H]3[C@@H]1CC[C@@H]2O [E2, 17β-estradiol] | induced expression | – | induced expression | – | – | induced expression | – | – |
| – | – | CNCCOc1ccc2c(c1)CCCC(c1ccccc1)=C2c1ccc(O)cc1 [EFREndox, 4-(3-(2-(Methylamino)ethoxy)-8-phenyl-6,7-dihydro-5H-benzocyclohepten-9-yl)phenol] | induce expression | – | induce expression | – | – | induce expression | – | about 10% |
| – | up-regulation | CC/C(=C(\c1ccc(O)cc1)c1ccc(OCCNC)cc1)c1ccccc1 [Endoxifen, 4-hydroxy-N-desmethyltamoxifen] | – | no estrogenic properties | – | – | completely | – | – | – |
| – | up-regulated the protein levels | CCC(=C(c1ccc(O)cc1)c1ccc(O)cc1)c1ccc(O)cc1 [3OHTPE] | partial estrogenic effect | – | partial estrogenic effect | – | – | partial estrogenic effect | – | – |
